Results taken from ChEMBL document CHEMBL4390650, “Design, synthesis and biological evaluation of 2-(phenoxymethyl)-5-phenyl-1,3,4-oxadiazole derivatives as anti-breast cancer agents” (Eur J Med Chem, 2019).
The source made the active and inactive calls. No cut-off for these calls is given here.

Assays:
MDA-MB-453 [1] = experiment: Cytotoxicity against human MDA-MB-453 cells assessed as reduction in cell viability incubated for 48 hrs by MTT assay; format: functional, cell-based; conditions: for IC50: MDA-MB-453, 48 h
In short: (§1)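 Cells came from NCCS Pune and were grown in DMEM with 10% FBS at 37°C, 5% CO2, then trypsinized at 70-80% confluence. About 5,000 cells/well were seeded and allowed 24 h to recover. Compounds in DMSO, up to 100 μM, were added for 48 h against DMSO-only controls. The medium was then changed and MTT (5 mg/ml stock) added for 4 h. Formazan was dissolved in DMSO and read at 560 nm. Values are mean ± SD of three independent experiments in triplicate.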

MCF-10A = experiment: Cytotoxicity against human MCF10A cells assessed as reduction in cell viability incubated for 48 hrs by MTT assay; format: cell-based; in short: as §1
MCF7 = experiment: Cytotoxicity against human MCF7 cells assessed as reduction in cell viability incubated for 48 hrs by MTT assay; format: functional, cell-based; conditions: for IC50: MCF7, 48 h; in short: as §1
[2] = molecular target: DNA (cytosine-5)-methyltransferase 1 (Homo sapiens) (UniProt P26358); experiment: Inhibition of DNMT1 (unknown origin) at 100 uM using cytosine-rich DNA substrate by ELISA relative to untreated control
DNA (cytosine-5)-methyltransferase 1 (Homo sapiens), sequence (P26358 whole entry): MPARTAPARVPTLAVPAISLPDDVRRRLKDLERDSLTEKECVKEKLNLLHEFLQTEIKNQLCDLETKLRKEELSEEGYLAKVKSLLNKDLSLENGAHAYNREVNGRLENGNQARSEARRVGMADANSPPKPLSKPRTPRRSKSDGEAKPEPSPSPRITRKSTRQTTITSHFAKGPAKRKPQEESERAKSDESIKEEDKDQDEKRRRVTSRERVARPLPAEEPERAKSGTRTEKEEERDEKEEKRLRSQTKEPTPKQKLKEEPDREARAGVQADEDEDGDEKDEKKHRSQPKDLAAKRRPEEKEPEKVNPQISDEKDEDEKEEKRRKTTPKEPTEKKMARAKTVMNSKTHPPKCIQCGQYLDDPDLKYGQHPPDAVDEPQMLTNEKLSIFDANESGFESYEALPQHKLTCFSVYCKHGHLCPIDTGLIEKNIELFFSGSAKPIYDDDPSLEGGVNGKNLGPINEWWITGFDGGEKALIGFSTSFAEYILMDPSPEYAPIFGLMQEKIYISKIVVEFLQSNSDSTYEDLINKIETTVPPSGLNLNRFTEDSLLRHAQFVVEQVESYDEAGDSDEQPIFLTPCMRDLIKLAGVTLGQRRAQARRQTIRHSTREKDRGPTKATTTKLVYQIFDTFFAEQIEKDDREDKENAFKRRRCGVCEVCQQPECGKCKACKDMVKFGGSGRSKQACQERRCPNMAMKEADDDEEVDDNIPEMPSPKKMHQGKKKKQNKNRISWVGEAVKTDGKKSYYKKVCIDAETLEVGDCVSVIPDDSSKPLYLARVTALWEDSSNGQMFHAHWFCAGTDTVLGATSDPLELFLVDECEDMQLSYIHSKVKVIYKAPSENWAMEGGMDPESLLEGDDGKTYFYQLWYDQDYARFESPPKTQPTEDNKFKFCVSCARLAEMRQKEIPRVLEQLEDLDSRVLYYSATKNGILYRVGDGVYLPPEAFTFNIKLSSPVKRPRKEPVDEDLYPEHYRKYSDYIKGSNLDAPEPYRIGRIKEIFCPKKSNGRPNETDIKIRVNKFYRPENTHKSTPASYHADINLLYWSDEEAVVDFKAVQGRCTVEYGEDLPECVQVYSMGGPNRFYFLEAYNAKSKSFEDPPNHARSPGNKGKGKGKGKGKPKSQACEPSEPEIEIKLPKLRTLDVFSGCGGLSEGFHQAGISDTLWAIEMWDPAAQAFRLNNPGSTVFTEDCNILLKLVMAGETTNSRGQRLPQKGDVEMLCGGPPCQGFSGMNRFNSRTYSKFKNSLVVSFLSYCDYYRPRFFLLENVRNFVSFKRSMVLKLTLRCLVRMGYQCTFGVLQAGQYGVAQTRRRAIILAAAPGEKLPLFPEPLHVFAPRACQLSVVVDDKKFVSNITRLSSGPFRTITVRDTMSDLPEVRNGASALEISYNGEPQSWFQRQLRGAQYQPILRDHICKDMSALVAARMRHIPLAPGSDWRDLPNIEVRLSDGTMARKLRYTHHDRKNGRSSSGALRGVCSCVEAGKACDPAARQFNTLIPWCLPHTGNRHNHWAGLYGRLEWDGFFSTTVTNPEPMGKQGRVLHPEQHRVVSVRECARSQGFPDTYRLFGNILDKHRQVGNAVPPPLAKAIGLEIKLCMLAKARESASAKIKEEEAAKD
In short: (§2)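 DNMT activity was measured with a commercial DNA methyltransferase activity/inhibition screening kit, following the manufacturer's instructions.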

[3] = molecular target: DNA (cytosine-5)-methyltransferase 3B (Homo sapiens) (UniProt Q9UBC3); experiment: Inhibition of DNMT3B (unknown origin) at 100 uM using cytosine-rich DNA substrate by ELISA relative to untreated control; in short: as §2
MDA-MB-453 [4] = experiment: Induction of morphological changes in human MDA-MB-453 cell assessed as induction of protrusion elongation at 10 uM incubated for 48 hrs by acridine orange and ethidium bromide staining based inverted fluorescent microscopy; format: functional
In short: (§3)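 MDA-MB-453 cells were seeded at 5×10⁵/well and incubated overnight at 37°C, 5% CO2, then treated for 48 h. They were stained 5 min with a 1:1 acridine orange/ethidium bromide mix (each dye 100 μg/ml) and imaged immediately under an inverted fluorescence microscope. Scoring: live cells green, late apoptotic orange, necrotic red.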

MDA-MB-453 [5] = experiment: Induction of apoptosis in human MDA-MB-453 cells assessed as increase in SMAD7 protein expression at 10 uM incubated for 48 hrs by Western blot analysis; format: functional, cell-based
In short: (§4)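 Western blot of treated MDA-MB-453 cells, with GAPDH as loading control.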

MDA-MB-453 [6] = experiment: Induction of morphological changes in human MDA-MB-453 cell assessed as induction of cell membrane blebbing at 10 uM incubated for 48 hrs by acridine orange and ethidium bromide staining based inverted fluorescent microscopy; format: functional; in short: as §3
MDA-MB-453 [7] = experiment: Induction of morphological changes in human MDA-MB-453 cell assessed as induction of chromatin condensation at 10 uM incubated for 48 hrs by acridine orange and ethidium bromide staining based inverted fluorescent microscopy; format: functional; in short: as §3
MDA-MB-453 [8] = experiment: Induction of apoptosis in human MDA-MB-453 cells at 10 uM incubated for 48 hrs by acridine orange and ethidium bromide staining based inverted fluorescent microscopy; format: functional, cell-based; in short: as §3
MDA-MB-453 [9] = experiment: Induction of apoptosis in human MDA-MB-453 cells assessed as increase in p53 protein expression incubated for 48 hrs by Western blot analysis; format: functional, cell-based; in short: as §4
MDA-MB-453 [10] = experiment: Induction of necrosis in human MDA-MB-453 cells at 10 uM incubated for 48 hrs by acridine orange and ethidium bromide staining based inverted fluorescent microscopy; format: functional, cell-based; in short: as §3

| SMILES | IC50 (MDA-MB-453 [1]) [µM] | IC50 (MCF-10A) [µM] | IC50 (MCF7) [µM] | also measured |
| --- | --- | --- | --- | --- |
| COc1ccc(-c2nnc(COc3ccc(C#N)cc3OC)o2)cc1 | 13 | > 100 | 11.1 |  |
| Cc1ccc(-c2nnc(COc3ccc(C#N)c(F)c3)o2)cc1 | > 50 | > 100 | > 50 |  |
| COc1ccc(-c2nnc(COc3ccc(-c4nnco4)cc3)o2)cc1 | 36.2 | > 100 | 31.2 |  |
| c1ccc(-c2nnc(COc3ccc(-c4nnco4)cc3)o2)cc1 | > 50 | > 100 | > 50 |  |
| COc1cc(C#N)ccc1OCc1nnc(-c2ccc(C)cc2)o1 | 38.4 | > 100 | 27.1 |  |
| Clc1ccc(-c2nnc(COc3ccc(-c4nnco4)cc3)o2)cc1 | > 50 | > 100 | 45.2 |  |
| COc1cc(C#N)ccc1OCc1nnc(-c2ccc(Cl)cc2)o1 | 33.9 | 89.5 | 21.5 |  |
| Cc1ccc(NC(=O)c2ccc(CN3CCN(C)CC3)cc2)cc1Nc1nccc(-c2cccnc2)n1 [IMATINIB] | 12.8 | > 100 |  |  |
| N#Cc1ccc(OCc2nnc(-c3ccc(F)cc3)o2)cc1F | 25.1 | 84.2 | 20.4 |  |
| Cc1ccc(-c2nnc(COc3ccc(-c4nnco4)cc3)o2)cc1 | > 50 | > 100 | > 50 |  |
| COc1ccc(-c2nnc(COc3ccc(C#N)c(F)c3)o2)cc1 | 45.5 | > 100 | 42.1 |  |
| N#Cc1ccc(OCc2nnc(-c3ccc(Cl)cc3)o2)cc1F | > 50 | > 100 | 48.3 |  |
| COc1cc(C#N)ccc1OCc1nnc(-c2ccc(F)cc2)o1 | 10.5 | > 100 | 10.2 | inhibition [2]: 10%; inhibition [3]: 33%; Activity (MDA-MB-453 [4]): Active; Activity (MDA-MB-453 [5]): Active; Activity (MDA-MB-453 [1]): Dose-dependent effect; Activity (MDA-MB-453 [6]): Active; Activity (MDA-MB-453 [7]): Active; Activity (MDA-MB-453 [8]): Active; Activity (MDA-MB-453 [9]): Dose-dependent effect; Activity (MCF7): Dose-dependent effect; Activity (MDA-MB-453 [10]): Active |
| N#Cc1ccc(OCc2nnc(-c3ccccc3)o2)cc1F | > 50 | > 100 | > 50 |  |
| Fc1ccc(-c2nnc(COc3ccc(-c4nnco4)cc3)o2)cc1 | 38.2 | > 100 | 35.6 |  |
| COc1cc(C#N)ccc1OCc1nnc(-c2ccccc2)o1 | 40.1 | > 100 | 32.2 |  |
